Experimental data taken from paper PMC6426446 (Bioorganic & medicinal chemistry, 2010).
Entries after “also recorded” stand apart in the source; their conditions may differ.

Legend:
[1] = system: CRL-2365 (brain glioblastoma); test: MTT assay CRL-2365; assay type: cell-based; conditions: Homo sapiens, read-out: IC50 MTT assay CRL-2365
Outline: (§1)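 Standard MTT growth-inhibition assay with DMSO as vehicle. CRL-2365 and CRL-2366 were kept in DMEM; MCF-7, A549 and mouse 3LL in RPMI-1640. Both media carried 10% fetal bovine serum, penicillin G (100 U/mL) and streptomycin (100 μg/mL). MCF-10A breast cells were grown in Mammary Epithelial Growth Medium.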

[2] = system: CRL-2366 (DNA repair deficient brain glioblastoma); test: MTT assay CRL-2366; assay type: cell-based; conditions: Homo sapiens, read-out: IC50 MTT assay CRL-2366
Outline: as §1

[3] = system: cultured human and mouse cell lines; test: MTT assay, all tested cell lines; assay type: cell-based
Outline: as §1

[4] = biological target: NADH-ubiquinone oxidoreductase (mitochondrial complex I) (Bos taurus, UniProt P03887+P17694+P42026); test: NADH-ubiquinone; assay type: biochemical, bovine; conditions: compared with 12
[5] = Stability of purified compound; assay type: physicochemical
[6] = system: MCF-7 human breast carcinoma cells; test: Lactate assay; assay type: cell-based; conditions: MCF-7 cells, 3 h, varying concentrations
Outline: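 MCF-7 cells seeded at 2 × 10^5 per well and grown 24 h (about 50% confluence). Wells rinsed with pre-warmed Krebs-Ringer buffer, then exposed for 3 h to test compound in buffer against buffer-only controls. Supernatant lactate measured as absorbance change at 363 nm and converted using extinction coefficient 9.1 mM−1 cm−1. Three determinations per point; experiments repeated at least three times.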

NADH fumarate reductase = conditions: cited from earlier work
[7] = biological target: NADH oxidase (complexes I, III and IV) (Bos taurus, UniProt P03887+P17694+P42026); test: NADH oxidase activity in bovine heart submitochondrial particles; assay type: biochemical; conditions: bovine heart SMP
Sequence of NADH oxidase (complexes I, III and IV) (P03887 whole entry): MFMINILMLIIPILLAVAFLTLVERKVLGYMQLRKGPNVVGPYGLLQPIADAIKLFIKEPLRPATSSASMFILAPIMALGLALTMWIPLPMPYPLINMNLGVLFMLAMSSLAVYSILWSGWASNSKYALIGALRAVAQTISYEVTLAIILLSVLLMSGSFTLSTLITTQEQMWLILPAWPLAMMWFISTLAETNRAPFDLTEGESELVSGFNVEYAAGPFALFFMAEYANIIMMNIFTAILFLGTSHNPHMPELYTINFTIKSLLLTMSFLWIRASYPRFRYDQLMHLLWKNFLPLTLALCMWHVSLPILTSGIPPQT
Sequence of NADH oxidase (complexes I, III and IV) (P42026 38-216): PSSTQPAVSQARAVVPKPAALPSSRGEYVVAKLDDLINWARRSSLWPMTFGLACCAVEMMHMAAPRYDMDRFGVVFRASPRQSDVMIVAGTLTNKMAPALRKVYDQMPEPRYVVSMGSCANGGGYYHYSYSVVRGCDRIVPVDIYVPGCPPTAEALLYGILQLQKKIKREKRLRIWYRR
Sequence of NADH oxidase (complexes I, III and IV) (P17694 34-463): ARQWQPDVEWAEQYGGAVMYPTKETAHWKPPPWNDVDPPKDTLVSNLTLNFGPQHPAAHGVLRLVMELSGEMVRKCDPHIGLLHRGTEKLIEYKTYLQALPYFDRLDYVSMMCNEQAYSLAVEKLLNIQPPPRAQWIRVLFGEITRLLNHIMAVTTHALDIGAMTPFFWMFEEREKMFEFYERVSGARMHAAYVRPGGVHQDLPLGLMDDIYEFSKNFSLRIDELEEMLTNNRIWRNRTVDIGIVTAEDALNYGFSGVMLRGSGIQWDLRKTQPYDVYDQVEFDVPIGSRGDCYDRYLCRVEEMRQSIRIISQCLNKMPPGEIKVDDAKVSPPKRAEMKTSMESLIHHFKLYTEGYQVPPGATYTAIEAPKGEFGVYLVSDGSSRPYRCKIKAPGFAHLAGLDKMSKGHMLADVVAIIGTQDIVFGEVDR

Sequence of NADH-ubiquinone oxidoreductase (mitochondrial complex I) (P03887 whole entry): as the sequence (P03887 whole entry) above
Sequence of NADH-ubiquinone oxidoreductase (mitochondrial complex I) (P42026 38-216): as the sequence (P42026 38-216) above
Sequence of NADH-ubiquinone oxidoreductase (mitochondrial complex I) (P17694 34-463): as the sequence (P17694 34-463) above

Row | SMILES | IC50 [1] [µM] | IC50 [2] [µM] | Stimulation of lactate production (in words) [6] | further results
1 | CCCCCCCCC(C)(O)CCc1oc(=O)c(C)c(O)c1C (racemic) [Compound 12, (rac)-6-[3-Hydroxy-3-methylundecyl]-3,5-dimethyl-4-hydroxypyran-2-one] | > 31 | > 31 |  | 
2 | CCCCCCCCC(C)(O)CCc1oc(C)c(C)c(=O)c1C (racemic) [Compound 18, (rac)-2-[3-Hydroxy-3-methylundecyl]-3,5,6-trimethyl-4H-pyran-4-one] |  |  |  | Cytotoxicity (in words) [3]: no cytotoxicity
3 | CCCCCCCCC(C)(O)CCc1[nH]c(=O)c(C)c(O)c1C (racemic) [Compound 21, (rac)-6-[3-Hydroxy-3-methylundecyl]-3,5-dimethyl-4-hydroxypyridin-2-one] |  |  |  | Potency relative to 12 as inhibitor of NADH-ubiquinone oxidoreductase [4]: more than 10 fold; Stability after purification by preparative thin layer chromatography [5]: rather unstable
4 | CCCCCCCCCC(O)Cc1oc(OC)c(C)c(=O)c1C (stereo not shown) [Compound 1, 2-(2-Hydroxyundecyl)-6-methoxy-3,5-dimethyl-4H-pyran-4-one] |  |  | strongly stimulated | Inhibitory activity toward NADH fumarate reductase (in words) (NADH fumarate reductase): strong inhibitory activity
5 | CCCCCCCC[C@@](C)(O)CCc1oc(=O)c(C)c(O)c1C [Compound 13, (R)-6-[3-Hydroxy-3-methylundecyl]-3,5-dimethyl-4-hydroxypyran-2-one] | > 31 | > 31 |  | 
6 | CCCCCCCC[C@](C)(O)CCc1oc(=O)c(C)c(O)c1C [Compound 14, (S)-6-[3-Hydroxy-3-methylundecyl]-3,5-dimethyl-4-hydroxypyran-2-one] | > 31 | > 31 | weakly stimulated | 
7 | CCCCCCCC[C@](C)(O)CCc1oc(OC)c(C)c(=O)c1C [Compound 17, (S)-2-[3-Hydroxy-3-methylundecyl]-6-methoxy-3,5-dimethyl-4H-pyran-4-one] |  |  | strongly stimulated | 
8 | CCCCC(O)Cc1oc(OC)c(C)c(=O)c1C (stereo not shown) [Compound 22, 2-(2-Hydroxyhexyl)-6-methoxy-3,5-dimethyl-4H-pyran-4-one] |  |  | weakly stimulated | Inhibition of mitochondrial respiratory chain function (in words) [7]: did not inhibit; also recorded: no inhibitory activity
9 | COc1oc(CC(O)CCCCCOc2ccc(-c3ccccc3)cc2)c(C)c(=O)c1C (stereo not shown) [Compound 30, 2-[2-Hydroxy-7-(4-phenyl)phenoxyheptyl]-6-methoxy-3,5-dimethyl-4H-pyran-4-one] |  |  | strongly stimulated | 
